Publication PMC5645071 (Journal of controlled release : official journal of the …, 2015)

Tests used:
[1] = In vitro release study; format: physicochemical; settings: in 24 h, distilled water, 37 °C, 50 rpm
How it was run: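 Test formulation equivalent to 2 mg drug stirred in USP apparatus II with 200 ml distilled water, […], paddle 50 rpm. At set intervals, 1 ml aliquots were withdrawn, filtered and assayed by HPLC, with fresh medium replaced each time.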

[2] = test system: Caco-2 monolayers; assay: Caco-2 permeability study; format: in vitro ADME
[3] = Pharmacokinetics / bioavailability in dogs; format: in vivo
[4] = test system: H1650 cancer stem cell xenograft tumor; format: in vivo; settings: 20 mg/kg oral gavage
[5] = test system: H1650 cancer stem cell orthotopic lung tumor; format: in vivo; settings: 20 mg/kg oral gavage, 30 days treatment
[6] = test system: Bcl-2; assay: Western blot of tumor lysates: Bcl-2; format: in vivo, Nu/nu mice; settings: densitometry
How it was run: (§1)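 Nu/nu mice bearing H1650 cancer-stem-cell tumours got vehicle or test compound by oral gavage, solution or self-emulsified form, 20 mg/kg (solution every other day). Tumour nodules were lysed in RIPA pH 8.0 with protease inhibitor; 50 µg protein (BCA) on 10% SDS-PAGE, nitrocellulose, 5% milk/TBST block, antibodies 1:1000, HRP secondary. Signal normalised to β-actin; three replicates, mean ± SEM, one-way ANOVA with Tukey test.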

[7] = test system: SOX2; assay: Western blot of tumor lysates: SOX2; format: in vivo, Nu/nu mice
How it was run: as §1

[8] = test system: Nanog; assay: Western blot of tumor lysates: Nanog; format: in vivo, Nu/nu mice
[9] = test system: NF-КB; assay: Western blot of tumor lysates: NF-КB; format: in vivo, Nu/nu mice
How it was run: as §1

[10] = test system: lung tumor tissue; assay: Hematoxylin and eosin staining of lung tumor tissue; format: in vivo, Nu/nu mice
[11] = mouse, in vivo, cited from earlier work
[12] = test system: CSCs; settings: cited from earlier work
[13] = test system: CSCs; settings: cited from earlier work; remark: listed apart in the source
[14] = i.v. bolus 0.5 mg/kg, two-compartment model

For 3, 3-Diindolylmethane-14 [DIM-14], the drug release [1] was ~ 10%, the “average Peff, A–B” value ([2]; Caco-2, donor pH 6.5, acceptor pH 7.4) was “approximately 0.26 ± 0.05 × 10^−6 cm/s” and the “average Peff, B–A” value ([2]; Caco-2, secretory direction) was 0.41 ± 0.09 × 10^−6 cm/s. For the same molecule, the “Volume of distribution (Vd)” value ([3]; i.v. bolus 0.5 mg/kg) was 0.321 L/kg, the “Volume of distribution at steady state (Vdss)” value ([3]; i.v. bolus 0.5 mg/kg) was 0.319 L/kg and the “K10 (elimination from central compartment)” value [3, 14] was 0.003 L/h. The “K21 (peripheral to central compartment)” value [3, 14] was 0.15 L/h, the absolute oral bioavailability ([3]; oral 3.33 mg/kg) was under 10% and the “decrease in average number of tumor nodules versus control” value [4] was 29%. For the same molecule, the “decrease in lung tumor volumes” value [4] was 29%, the “decrease in lung tumor weights versus vehicle control” value [4] was 30% and the “decrease in average number of tumor nodules versus control” value [5] was 22%. For the same molecule, the “decrease in lung tumor volumes” value [5] was 34%, the “decrease in lung tumor weights versus vehicle control” value [5] was 24% and the “reduction of β-actin relative Bcl-2 expression versus untreated control tumors” value [6] was 1.8 fold. For the same molecule, the “reduction of relative SOX2 expression versus untreated control” value [7] was 1.9 fold, the “decrease of relative Nanog expression versus untreated control” value [8] was 2.4 fold and the “expression of NF-КB” value [9] was “significantly down regulated”. For the same molecule, the “histological examination of lungs and tracheobronchial epithelium” value ([10]; all groups) was “no signs of inflammation or edema” and the “tumor microvessels (H & E histology)” value ([10]; treated tumors versus untreated mice) was “only occasional, isolated microvessels”.

For `COc1ccc(C(c2c[nH]c3ccccc23)c2c[nH]c3ccccc23)cc1` [DIM-5], the Oral bioavaibility [11] is given as 39%.

In the case of `Oc1ccc(C(c2c[nH]c3ccccc23)c2c[nH]c3ccccc23)cc1` [DIM-8], the “time to reach Cmax (Tmax)” value ([11]; po) is given as “about 60 min” and the Oral bioavaibility [11] is given as 6%.

In the case of `Clc1ccc(C(c2c[nH]c3ccccc23)c2c[nH]c3ccccc23)cc1` [DIM-12], the Oral bioavaibility [11] is given as 42%.

In the case of `CN(C)C(=N)N=C(N)N` [Metformin], the “concentrations at which it works against CSCs” value [12] is listed as 100 to 300 µM.

In the case of `CC[C@@H](C(=O)[C@@H](C)[C@@H](O)[C@H](C)[C@@H]1O[C@@H]([C@@H](CC)C(=O)O)CC[C@@H]1C)[C@H]1O[C@]2(C=C[C@@H](O)[C@]3(CC[C@@](C)([C@H]4CC[C@](O)(CC)[C@H](C)O4)O3)O2)[C@H](C)C[C@@H]1C` [salinomycin], the “reduction of the proportion of CSCs relative to paclitaxel” value [13] is listed as “more than 100 fold”.

For Lucifer Yellow [reference compound], the “mean permeability of paracellular control” value ([2]; Caco-2) was under 0.15 ×10⁻⁶ cm/s.
